High-throughput results: PubChem BioAssay, several laboratories
Compounds with a hit are over-represented: about 4.6% of the library has one in this group of screens.
Hck Nef HTS: inhibitors of Nef-activated human Hck kinase, primary screen, biochemical, Z-Lyte FRET, 384-well, Hck-YEEI; AID 463187, 2010; Recombinant Hck-YEEI plus Nef, Z-Lyte FRET kinase assay; inhibition, % at 20 µM; 220,000 tested, 0.68% active;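 active = Hck-Nef kinase inhibition above about 50%, limit read from the data; inactive = inhibition below that limit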
Target sequence (P08631 whole entry, looked up): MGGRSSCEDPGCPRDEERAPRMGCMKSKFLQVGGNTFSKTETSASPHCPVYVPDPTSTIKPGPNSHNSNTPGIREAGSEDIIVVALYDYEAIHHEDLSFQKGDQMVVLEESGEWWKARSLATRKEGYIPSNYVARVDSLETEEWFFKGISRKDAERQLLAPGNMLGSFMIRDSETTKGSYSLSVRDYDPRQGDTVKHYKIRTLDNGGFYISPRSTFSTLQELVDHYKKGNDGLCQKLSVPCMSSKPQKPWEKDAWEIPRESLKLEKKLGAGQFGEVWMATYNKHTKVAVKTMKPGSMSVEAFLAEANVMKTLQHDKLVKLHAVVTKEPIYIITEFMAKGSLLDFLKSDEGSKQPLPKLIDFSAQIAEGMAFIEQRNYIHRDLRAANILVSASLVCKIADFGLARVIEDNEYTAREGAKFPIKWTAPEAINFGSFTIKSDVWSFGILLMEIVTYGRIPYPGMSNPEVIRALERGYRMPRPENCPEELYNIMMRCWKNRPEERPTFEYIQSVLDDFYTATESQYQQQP
p47phox inh: p47phox/p22phox peptide binding inhibitors, primary screen, biochemical, uHTS, NADPH oxidase regulatory subunit; AID 1274, 2008; fluorescence polarization, 2 h; inhibition, % at 24.7 µM; 220,000 tested, 0.53% active;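 active = inhibition above about 30%, limit read from the data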
WT yeast gro inh: growth inhibition of WT strain, primary screen, mitochondrial fusion inhibitor project, WT and mutant strains, chemical genetic. mitochondrial fusion phenotypic screen. inhibition, % at 10 µM. 190,000 tested, 2.1% active. AID 1362, 2008; in the data active = inhibition above about 58%; tested in S. cerevisiae
Biofilm kill mix: clotrimazole potentiators killing C. albicans biofilm, primary screen, 4-compound mixtures; 120,000 tested, 0.02% active; inhibition, % at 7.6 µM; AID 1242, 2008; C. albicans biofilm persisters + clotrimazole, fluorescence viability; primary screen in compound mixtures of four per well;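 also: compounds exposed to preformed 24 h biofilms for 48 h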
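Test system: C. albicans CAF4-2 wild-type biofilms; buffer or medium: RPMI/MOPS medium, pH 7.0; schedule: 24 h biofilm formation, then 48 h compound exposure, 37 °C; detection: Alamar Blue fluorescence; measure: percent inhibition of biofilm viability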
Arbovirus anti: antivirals against arbovirus infection, primary screen, cell-based, full library, 10K replicate subset; arbovirus infection cell-based antiviral screen; 200,000 tested, 0.37% active; inhibition, % at 10 µM; AID 1251, 2008; in the data active = inhibition above about 30%
RAM network inh: inhibitors of the yeast RAM network, primary screen, dse1pr::URA3 reporter, 5-FOA selection. S. cerevisiae dse1pr::URA3 reporter, 5-FOA growth OD615, 2 d; analog-sensitive cbk1-as2 kinase mutant strain. inhibition, % at 50 µM. 190,000 tested, 1.8% active. AID 868, 2007;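 active = inhibition above a set limit, 3 SD over mean compound inhibition, cut at about 8.4% in these data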;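 also: inhibition rescues growth on 5-FOA so higher OD means more RAM inhibition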
Numbers stand for hits; i = inactive; nt = not tested or not shown.

SMILES | Hck Nef HTS | p47phox inh | WT yeast gro inh | Biofilm kill mix | Arbovirus anti | RAM network inh
O=C(c1ccc(CNS(=O)(=O)c2ccccc2)cc1)N1CCN(Cc2ccccc2)CC1 | i | i | i | nt | i | i
CCCCCCc1nc2ccccc2c(=O)n1NC(=O)c1c(O)c2cccc3c2n(c1=O)CCC3 | i | i | 65 | nt | i | i
CCCC(=O)Nc1ccccc1-c1nnn(CC(=O)Nc2ccc(OC)cc2)n1 | i | i | i | nt | i | i
C=C(C)C1Cc2nc(N)nc(C)c2C1 (centres undefined) | i | i | i | nt | i | i
CCN(CC)S(=O)(=O)c1ccc(=O)[nH]c1 | i | i | i | i | i | i
CCc1nc(N2CCCC2)c(C#N)c2c1CCCC2 | i | i | i | nt | i | i
COc1cccc(CC2(CO)CCCN(Cc3[nH]c4ccc(C)cc4c3C)C2)c1 (centres undefined) | i | i | 80.5 | i | i | i
Cc1cc(=O)oc(C)c1C(=O)Nc1ccc2nsnc2c1 | i | nt | 94 | nt | i | i
CCN1C(=O)C2(C(C(=O)c3cc4ccccc4o3)=C(O)C(=O)N2CCCN(C)C)c2ccccc21 (centres undefined) | i | i | nt | i | nt | nt
Cc1onc(-c2ccccc2)c1C(=O)Nc1sc2c(c1C(N)=O)CCC2 | i | i | i | nt | i | i
Cc1ccc(-c2nc(-c3ccc(Cl)cc3)sc2CC(=O)O)c(C)c1 | i | nt | i | i | i | 9.6
CCCCCCn1c(=O)c(-c2ccccc2)c(O)c2ccccc21 | i | i | i | nt | 54 | 9.5
Oc1c(C=C2N=c3ccccc3=N2)sc(=S)n1-c1ccccc1 | i | i | i | i | i | i
CCCCSc1nnc(-c2ccccc2N)c(=O)[nH]1 | i | i | i | nt | i | i
CCCOc1ccc(C2C(C(=O)OC)=CN(CCOC)C=C2C(=O)OC)cc1 | 56 | i | i | nt | i | i
O=C(CCNC(=O)Cn1ccc2ccccc2c1=O)NCCN1CCN(c2cccc(Cl)c2)CC1 | i | i | i | nt | i | i
CCOC(=O)CC(=O)CSc1nc(C)cc(-c2cccnc2)c1C#N | i | i | i | nt | i | i
CSc1ccc(C(=O)C2CCCN(S(=O)(=O)N(C)C)C2)cc1 (centres undefined) | i | i | i | i | i | 10
O=C(/C=C/c1ccccc1)Nc1nc(-c2ccncc2)cs1 | i | 31 | i | i | i | i
O=C(Nc1ccc(N2CCOCC2)cc1)c1ccccc1SCC(=O)N1CCCC1 | i | i | i | i | i | i
CCOC(=O)c1cc2c(=O)n3ccccc3nc2n(Cc2ccco2)c1=NC(=O)c1cccc(OC)c1 | i | i | i | i | i | i
OC(c1ccccn1)c1c[nH]c2ccccc12 (centres undefined) | i | 35 | i | nt | i | i
CN(C)Cc1c(O)ccc2oc(Cc3ccccc3)cc12 | i | i | i | nt | i | i
O=C(C(Cc1ccccc1)n1cccc1)N1CCN(c2cccc(Cl)c2)CC1 (centres undefined) | i | i | i | nt | i | 8.7
Cc1nn(Cc2ccc(Cl)cc2)c(C)c1NC(=O)CSc1nc2c(c(C(F)(F)F)n1)CCc1ccccc1-2 | i | 45 | i | nt | i | i
SMILES | Hck Nef HTS | p47phox inh | WT yeast gro inh | Biofilm kill mix | Arbovirus anti | RAM network inh
C=CCn1c(SC)nc2sc3c(c2c1=O)CCc1ccccc1-3 | i | i | i | i | i | 9.0
c1ccc(Cc2nc(-c3ccccn3)no2)cc1 | i | i | i | nt | i | i
c1ccc(-c2nc3nc4ccccc4nc3n2CC2CCCO2)cc1 (centres undefined) | i | i | nt | i | nt | nt
COc1ccc(CCn2c(C(C)C)nc3c(c(=O)c4ccccc4n3C)c2=O)cc1 | i | i | i | i | i | 8.9
Cc1ccc(OCCOC(=O)CCc2nc3ccccc3c(=O)[nH]2)cc1 | i | i | i | i | i | i
Cc1cccc(N2N=C(C(=O)N3CC(=O)Nc4ccccc43)CCC2=O)c1 | i | i | i | i | i | i
O=C(Nc1ccccc1)C1=C[C@H](c2csc3ccccc23)C[C@H](OCCCCO)O1 | i | nt | i | i | i | 11
Clc1ccc(N/N=C/c2cccnc2)cc1 | i | i | 59 | i | i | i
CC(=O)NC(c1cccc([N+](=O)[O-])c1)c1c(OC(C)=O)ccc2ccccc12 (centres undefined) | i | i | i | i | i | i
COc1ccccc1/C=C/C=N/n1c(-c2n[nH]c3c2CCC3)n[nH]c1=S | i | i | nt | i | nt | nt
Cc1nc2sccn2c(=O)c1CCN1CCC(=C(c2ccc(F)cc2)c2ccc(F)cc2)CC1 | i | i | 79 | i | i | i
Cc1ccccc1C(C(=O)NCc1ccco1)N(CC1CCCO1)C(=O)Cn1nnc2ccccc21 (centres undefined) | i | i | i | nt | i | i
Cc1ccc(C)c(NC(=S)NC23CN4CN(CN(C4)C2)C3)c1 | i | i | i | i | i | i
NC(=O)c1ccccc1NC(=O)Nc1cccc2ccccc12 | i | i | i | i | i | i
O=C(N=Nc1c(O)[nH]c2ccc(Cl)cc12)c1cc(-c2cccs2)nc2ccccc12 | i | 69.7 | i | i | i | i
COc1ccc(C(=O)C(OC(=O)c2ccccc2Cl)c2ccccc2)cc1 (centres undefined) | i | i | i | i | i | 11
C=CCOc1ccc(CNn2cn[nH]c2=S)cc1OC | i | i | i | nt | i | i
CN(C)CCCN(C(=O)COc1ccc(Cl)cc1)c1nc2c(F)cccc2s1 | i | i | i | i | i | i
COc1ccc(Nc2ncc(C#N)c(N)n2)c(OC)c1 | i | i | nt | i | nt | nt
Cc1ccc(C(=C2C3C=CC2C2C(=O)NC(=O)C32)c2ccc(C)cc2)cc1 (centres undefined) | i | i | 82.8 | nt | i | i
Clc1cccc(N2CCN(Cc3nc(-c4ccccc4)no3)CC2)c1 | i | i | i | nt | 33 | i
Clc1ccc(CSc2nnc(CNc3cccc(Cl)c3)o2)cc1 | i | i | 80.9 | nt | i | i
CSc1ccc(/C=C(\C(=O)O)c2ccc(S(=O)(=O)N3CCCCC3)s2)cc1 | i | i | i | i | i | 10.4
Cc1cc(NCCCN2CCOCC2)n2c(nc3ccccc32)c1C#N | 75 | i | i | nt | i | i
C=CCn1c(SCC(=O)Nc2cc(C)ccc2OC)nnc1-c1ccco1 | i | i | i | nt | i | i
O=C(c1cccs1)n1nc(-c2ccco2)nc1SCc1ccccc1 | i | i | i | nt | i | 10
CC12CN3CCN(CC(C3)/C1=N\N=C1/C3CN4CCN(C3)CC1(C)C4)C2 | i | i | i | i | i | i
